The term IC50 denotes the midpoint of a concentration-inhibition curve. The ΔTm is the shift of the melting midpoint relative to a reference. As a reminder, the Cmax is the peak of the concentration-time curve. As usually defined, the CL/F is clearance divided by bioavailability, as obtained after extravascular dosing.

Data set [1] has as its target T1, Histone deacetylase 8 (Homo sapiens, UniProt Q9BY41).
T1 sequence (Q9BY41 whole entry): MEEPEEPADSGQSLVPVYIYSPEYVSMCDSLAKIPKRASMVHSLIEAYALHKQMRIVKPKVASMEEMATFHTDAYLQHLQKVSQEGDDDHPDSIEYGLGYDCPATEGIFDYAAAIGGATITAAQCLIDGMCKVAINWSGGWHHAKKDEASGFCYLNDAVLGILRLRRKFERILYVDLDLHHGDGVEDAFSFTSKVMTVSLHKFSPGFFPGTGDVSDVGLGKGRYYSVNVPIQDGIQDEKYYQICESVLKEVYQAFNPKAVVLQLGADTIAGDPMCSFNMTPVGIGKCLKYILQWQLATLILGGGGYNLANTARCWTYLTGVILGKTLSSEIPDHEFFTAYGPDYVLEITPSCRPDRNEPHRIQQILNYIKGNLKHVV
The data set can be described thus: Inhibition of GST tagged full length human recombinant HDAC8 (H90 to 30H) expressed in Baculovirus infected Sf9 insect cells using Ac-Leu-Gly-Lys(Tfa)-AMC as substrate preincubated for 5 mins followed by substrate addition measured after 30 mins by fluorescence assay.

Data set [2] relates to MDA-MB-231. Kind of data set: cells. In kind it is functional, cell-based. The note with it: Homo sapiens, MDA-MB-231, 72 h.
The test system of data set [3] is HCT-116. Kind of data set: animal or person. In kind it is functional, Homo sapiens. The settings on record: Mus musculus, HCT-116, ip, read-out: TGI.
Data set [4] has as its system HCT-116. Kind of data set: cells. In kind it is functional, cell-based. The settings on record: Homo sapiens, HCT-116, 72 h.
For data set [5], the system named is HepG2. Kind of data set: cells. The note with it: Homo sapiens, HepG2, 72 h. In kind it is functional, cell-based.
Data set [6] concerns the target T2, Histone deacetylase 1 (Homo sapiens, UniProt Q13547). The data set can be described thus: Inhibition of human recombinant HDAC1 (1 to 482 residues) expressed in Baculovirus using Ac-Leu-Gly-Lys(Ac)-AMC as substrate preincubated for 5 mins followed by substrate addition measured after 30 mins by fluorescence assay.
In data set [7] the target is T2, Histone deacetylase 1. Kind of data set: Inhibition of human recombinant HDAC1 (1 to 482 residues) expressed in Baculovirus using Ac-Leu-Gly-Lys(Ac)-AMC as substrate after 3 hrs by fluorescence assay.
The subject of data set [8] is HCT-116. Kind of data set: Induction of apoptosis in human HCT116 cells assessed as early apoptotic cells at 5 uM after 72 hrs in presence of autophagy inhibitor wortmannin by Annexin V-FITC/propidium iodide staining-based flow cytometric analysis (reference value: 7.82%). In kind it is functional.
Data set [9] concerns HCT-116. The data set can be described thus: Induction of apoptosis in human HCT116 cells assessed as necrotic cells at 5 uM after 72 hrs by Annexin V-FITC/propidium iodide staining-based flow cytometric analysis (reference value: 1.25%). In kind it is functional. The gist of the method:
(§1)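 HCT116 cells seeded at 5×10^5 cells/mL in six-well plates, treated at 5 μM for 72 h alongside vehicle. Cells trypsinized, washed twice in cold PBS, and resuspended in 1× binding buffer. Stained with annexin V-FITC 15 min at room temperature, then PI 15 min in dark, then flow cytometry.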
(Flow cytometry measures light scatter and fluorescence of single cells or particles in a stream.)

Data set [10] concerns the target Nicotinamide phosphoribosyltransferase (Homo sapiens, UniProt P43490). The note with it: 10 uM.
For data set [11], the target named is Histone deacetylase 3/NCoR1 (Homo sapiens, UniProt O15379). Kind of data set: Inhibition of human recombinant HDAC3/GST tagged NCOR1 (397 to 503 residues) expressed in insect cells using Ac-Leu-Gly-Lys(Ac)-AMC as substrate preincubated for 5 mins followed by substrate addition measured after 30 mins by fluorescence assay.
The subject of data set [12] is HCT-116. The data set can be described thus: Induction of apoptosis in human HCT116 cells assessed as early apoptotic cells at 5 uM after 72 hrs by Annexin V-FITC/propidium iodide staining-based flow cytometric analysis (reference value: 7.82%). In kind it is functional. The gist of the method:
as §1

A short description of data set [13]: Cmax in Sprague-Dawley rat at 2 mg/kg, ip. In kind it is ADME, organism-based. Details: dose 2 mg/kg, route intraperitoneal. The note with it: in vivo. The method in brief: (§2)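 Sprague-Dawley rats given a single ip dose of 2 mg/kg. Plasma concentration–time profile used to derive terminal half-life, Cmax, plasma clearance and Vss.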
Data set [14] has as its system Rattus norvegicus. The data set can be described thus: Volume of distribution at steady state in Sprague-Dawley rat at 2 mg/kg, ip. In kind it is ADME, organism-based. The note with it: in vivo. The gist of the method: as §2
Data set [15] relates to HCT-116. The data set can be described thus: Induction of apoptosis in human HCT116 cells assessed as late apoptotic cells at 5 uM after 72 hrs in presence of autophagy inhibitor wortmannin by Annexin V-FITC/propidium iodide staining-based flow cytometric analysis (reference value: 3.33%). In kind it is functional.
Data set [16] relates to HCT-116. The data set can be described thus: Induction of apoptosis in human HCT116 cells assessed as necrotic cells at 5 uM after 72 hrs in presence of autophagy inhibitor wortmannin by Annexin V-FITC/propidium iodide staining-based flow cytometric analysis (reference value: 1.25%). In kind it is functional.
For data set [17], the target named is Histone deacetylase 2 (Homo sapiens, UniProt Q92769).
Sequence of Histone deacetylase 2 (Q92769 whole entry): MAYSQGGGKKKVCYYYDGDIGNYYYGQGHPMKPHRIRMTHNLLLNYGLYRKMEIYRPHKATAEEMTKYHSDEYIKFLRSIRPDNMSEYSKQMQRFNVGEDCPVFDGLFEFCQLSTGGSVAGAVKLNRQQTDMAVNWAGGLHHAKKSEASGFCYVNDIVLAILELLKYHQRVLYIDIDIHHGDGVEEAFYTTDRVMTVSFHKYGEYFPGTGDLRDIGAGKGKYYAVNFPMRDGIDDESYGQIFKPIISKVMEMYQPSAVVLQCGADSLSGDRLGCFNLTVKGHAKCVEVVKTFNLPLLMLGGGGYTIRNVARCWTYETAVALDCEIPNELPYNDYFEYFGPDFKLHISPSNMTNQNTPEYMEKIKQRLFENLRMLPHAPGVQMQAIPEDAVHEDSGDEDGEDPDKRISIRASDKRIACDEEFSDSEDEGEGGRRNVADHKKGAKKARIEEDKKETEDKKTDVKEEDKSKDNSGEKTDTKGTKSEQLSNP
Data set [18] is described as follows: Plasma clearance in Sprague-Dawley rat at 2 mg/kg, ip. In kind it is ADME, organism-based. The method in brief: as §2
Data set [19] is filed under the species Homo sapiens. The data set can be described thus: Inhibition of HDAC in human HCT116 cells assessed as increase in acetylated histone H4 level after 24 hrs by Western blot analysis. In kind it is cell-based. The gist of the method: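 HCT116 cells treated at 1 and 5 μM for 24 h; DMSO-volume control. PBS-washed, RIPA-lysed on ice 30 min, centrifuged 12000 × g 15 min at 4 °C. 30 μg protein separated by SDS-PAGE, blotted to PVDF, blocked 5% BSA 2 h. Incubated with acetyl-histone H3 or H4 primary antibody overnight at 4 °C, then secondary antibody; infrared imaging.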
(Immunoblotting shows a protein as a band on a membrane.)

Data set [20] deals with HCT-116. Kind of data set: Induction of apoptosis in human HCT116 cells assessed as late apoptotic cells at 5 uM after 72 hrs by Annexin V-FITC/propidium iodide staining-based flow cytometric analysis (reference value: 3.33%). In kind it is functional. The gist of the method:
as §1

The subject of data set [21] is HCT-116. Kind of data set: Induction of autophagy in human HCT116 cells assessed as increase in LC3-2 level at 5 uM after 24 hrs by Western blot analysis. In kind it is functional, cell-based. The gist of the method: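 HCT116 cells exposed to 5 μM for 24, 48 and 72 h; DMSO control. Lysed in RIPA on ice, cleared 12000 × g. 30 μg protein per lane on SDS-PAGE, transferred to PVDF, blocked in 5% BSA. Probed overnight at 4 °C for LC3-II and P-62, then secondary antibody 1.5 h. Infrared imaging detection with quantification.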

The target of data set [22] is Histone deacetylase 4 (Homo sapiens, UniProt P56524). The data set can be described thus: Inhibition of GST tagged human recombinant HDAC4 (H86 to 31G) expressed in Baculovirus infected Sf9 insect cells using Ac-Leu-Gly-Lys(Tfa)-AMC as substrate preincubated for 5 mins followed by substrate addition measured after 30 mins by fluorescence assay.
Sequence of Histone deacetylase 4 (P56524 whole entry): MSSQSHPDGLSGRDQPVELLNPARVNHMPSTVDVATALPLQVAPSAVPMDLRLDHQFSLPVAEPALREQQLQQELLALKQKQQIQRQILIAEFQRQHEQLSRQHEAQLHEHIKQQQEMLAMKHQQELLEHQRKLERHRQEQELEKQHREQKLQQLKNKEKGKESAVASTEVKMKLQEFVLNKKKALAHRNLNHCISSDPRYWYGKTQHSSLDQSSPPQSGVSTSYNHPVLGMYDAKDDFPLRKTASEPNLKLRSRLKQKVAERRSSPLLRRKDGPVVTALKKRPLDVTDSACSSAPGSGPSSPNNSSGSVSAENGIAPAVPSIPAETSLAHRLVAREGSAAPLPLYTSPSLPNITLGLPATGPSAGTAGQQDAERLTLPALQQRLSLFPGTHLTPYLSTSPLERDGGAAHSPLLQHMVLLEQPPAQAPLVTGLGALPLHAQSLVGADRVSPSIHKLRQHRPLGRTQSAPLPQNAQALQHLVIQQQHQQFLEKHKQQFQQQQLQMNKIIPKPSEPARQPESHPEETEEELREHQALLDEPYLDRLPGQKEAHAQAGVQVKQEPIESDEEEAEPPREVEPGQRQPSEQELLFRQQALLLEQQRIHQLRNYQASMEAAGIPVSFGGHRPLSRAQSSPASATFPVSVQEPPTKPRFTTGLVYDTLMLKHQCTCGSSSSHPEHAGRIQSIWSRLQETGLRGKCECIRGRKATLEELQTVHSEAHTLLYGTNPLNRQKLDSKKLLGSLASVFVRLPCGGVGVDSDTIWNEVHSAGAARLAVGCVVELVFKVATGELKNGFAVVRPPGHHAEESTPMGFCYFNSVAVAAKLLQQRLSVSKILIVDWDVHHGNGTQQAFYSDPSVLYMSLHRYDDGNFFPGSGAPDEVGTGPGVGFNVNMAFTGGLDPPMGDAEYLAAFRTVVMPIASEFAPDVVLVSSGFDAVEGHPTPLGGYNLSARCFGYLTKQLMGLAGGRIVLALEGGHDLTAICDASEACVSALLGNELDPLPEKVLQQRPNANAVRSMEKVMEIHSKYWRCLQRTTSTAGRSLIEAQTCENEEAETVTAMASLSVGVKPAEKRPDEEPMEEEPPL
The subject of data set [23] is HCT-116. The data set can be described thus: Cell cycle arrest in human HCT116 cells assessed as accumulation at G2 phase at 5 uM after 48 hrs by propidium iodide staining based flow cytometry (reference value: 5%). In kind it is functional.

Active and inactive are the calls of the source. No cut-off for these calls is given here.

T2 sequence (Q13547 whole entry, the tested form may be a part): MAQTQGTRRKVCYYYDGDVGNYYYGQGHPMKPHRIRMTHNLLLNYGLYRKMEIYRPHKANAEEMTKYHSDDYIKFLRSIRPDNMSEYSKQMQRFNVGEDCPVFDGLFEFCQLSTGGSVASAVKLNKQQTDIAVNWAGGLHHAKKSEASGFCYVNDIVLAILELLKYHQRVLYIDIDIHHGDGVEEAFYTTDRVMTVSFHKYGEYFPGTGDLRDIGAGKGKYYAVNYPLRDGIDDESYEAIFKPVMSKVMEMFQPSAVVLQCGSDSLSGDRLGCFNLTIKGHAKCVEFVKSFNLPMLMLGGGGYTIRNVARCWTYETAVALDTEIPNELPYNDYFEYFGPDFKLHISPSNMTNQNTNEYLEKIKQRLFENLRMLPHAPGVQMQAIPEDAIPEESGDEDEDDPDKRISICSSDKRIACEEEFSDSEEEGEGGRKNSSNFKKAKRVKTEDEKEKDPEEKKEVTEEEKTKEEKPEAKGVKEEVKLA
Sequence of Nicotinamide phosphoribosyltransferase (P43490 whole entry, looked up, the tested form may be a part): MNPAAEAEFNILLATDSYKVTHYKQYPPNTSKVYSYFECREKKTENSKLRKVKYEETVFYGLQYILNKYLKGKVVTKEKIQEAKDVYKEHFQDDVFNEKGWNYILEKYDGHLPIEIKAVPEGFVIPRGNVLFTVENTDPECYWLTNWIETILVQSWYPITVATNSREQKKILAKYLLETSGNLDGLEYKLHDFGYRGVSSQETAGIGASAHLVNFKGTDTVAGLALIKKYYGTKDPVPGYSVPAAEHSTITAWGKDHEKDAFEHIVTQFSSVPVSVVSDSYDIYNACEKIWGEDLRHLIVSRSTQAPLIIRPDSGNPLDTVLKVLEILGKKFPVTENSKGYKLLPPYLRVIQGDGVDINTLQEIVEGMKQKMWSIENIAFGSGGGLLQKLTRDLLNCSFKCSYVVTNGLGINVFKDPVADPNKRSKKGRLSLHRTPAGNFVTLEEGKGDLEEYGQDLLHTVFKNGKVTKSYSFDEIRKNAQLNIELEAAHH

On to `Nc1ccccc1NC(=O)c1ccc(Cn2cc(-c3ccc(C(=O)NCc4cccnc4)cc3)nn2)cc1`, for which the IC50 was greater than 100000 nM in data set [1]; 10000 nM in [2]; 2400 nM in data set [4]; 4500 nM in data set [5]; 55 nM in data set [6]; 24 nM in [7]. Moreover, the 50% inhibitory concentration (IC50) in [11] was 1870 nM; in data set [17] it was 75 nM; in data set [22], greater than 100000 nM. In data set [3], the inhibition in vivo at 25 mg/kg was found to be 69%. For the same compound, the Activity came to 12.46% in data set [8]; 2.43% in [9]; 22.15% in data set [12]; 15.22% in data set [15]; 2.19% in data set [16]; 21.84% in data set [20]. Also, in [23], the Activity was 39%. In data set [10], the shift in melting temperature (ΔTm) amounted to 1.58 °C. In [13], this compound gave a Cmax of 745 ng/mL. In addition, in [14], the Vdss amounted to 6.229 L/kg. This compound had a CL/F in data set [18] of 103 mL/min/kg. Moreover, in [19], the inhibition entry was “Active”. Further, in data set [21], the outcome was Active.

The values above are taken from ChEMBL document CHEMBL4017517, “Small Molecule Inhibitors Simultaneously Targeting Cancer Metabolism and Epigenetics: Discovery of Novel Nicotinamide Phosphoribosyltransferase (NAMPT) and Histone Deacetylase (HDAC) Dual Inhibitors” (J Med Chem, 2017).
